Bioassay records deposited in PubChem by Johns Hopkins Ion Channel Center.
Shown are actives, neighbours in structure and some others; about 3.5% of the full set was active somewhere.
MrgX1 agonist: agonists of human MrgX1 receptor. AID 588627. MrgX1-HEK293 cells, Fluo-4 calcium fluorescence, agonist mode; stronger effect = higher value. B-score at 10 µM. Q96LB2. 0.44% of 310,000 active;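 active = calcium response B-score plate-corrected fluorescence ratio at least 3 library SD, with starting fluorescence B-score inside 5 SD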
Target sequence (Q96LB2 whole entry, looked up): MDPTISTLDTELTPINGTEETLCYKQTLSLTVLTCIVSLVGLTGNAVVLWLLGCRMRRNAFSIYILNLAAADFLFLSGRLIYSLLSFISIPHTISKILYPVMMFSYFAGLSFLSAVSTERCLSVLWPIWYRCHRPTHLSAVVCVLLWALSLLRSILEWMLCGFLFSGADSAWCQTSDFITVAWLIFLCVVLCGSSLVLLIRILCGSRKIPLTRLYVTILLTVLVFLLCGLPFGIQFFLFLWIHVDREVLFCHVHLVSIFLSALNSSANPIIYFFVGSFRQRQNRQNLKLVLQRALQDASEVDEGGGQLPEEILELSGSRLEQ
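Material: MrgX1-expressing HEK293 cells; input: 15,000 cells per well; doses: test compound given as first of three sequential additions; schedule: overnight plating before 1 h dye loading; technique: Fluo-4 NW calcium-flux fluorescence, kinetic read; evaluation: baseline-normalised fluorescence change ratio, B-scored; control set: plate-wise positive and negative controls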
MrgX1 antag: blocks BAM8-22 activation of human MrgX1 receptor. MRGX1-HEK293 calcium flux, Fluo-4, BAM8-22 antagonism; stronger effect = lower value. B-score at 10 µM. 1.3% of 310,000 active. AID 588676;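 active = calcium-response B-score plate-corrected more than 3 library SD below zero, starting fluorescence within 5 deviations, no agonist response on first addition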;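 also: peak minus trough fluorescence over baseline after final BAM8-22 challenge near maximal dose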
MrgX1 PAM: allosterically activates human MrgX1 receptor signaling. 0.63% of 310,000 active. AID 588675. Q96LB2. B-score at 10 µM. MrgX1-HEK293, Fluo-4 calcium flux, FDSS; stronger effect = higher value;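 active = plate-corrected calcium response at least 3 library SD above typical, normal starting fluorescence, not activating the receptor alone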;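 also: compound read alongside a low EC10 to EC30 dose of BAM8-22 agonist; peak minus trough fluorescence over baseline measured at the second addition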
RGS4 inh: human RGS4 inhibition; HEK293 M3R/RGS4 inducible, Fluo-4 calcium flux; stronger effect = higher value; triggered by carbachol at its EC20; B-score at 10 µM; 0.45% of 310,000 active; P49798;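 active = B-score, a plate-corrected calcium signal, over three deviations above library mean, with baseline fluorescence within five deviations of library mean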;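 also: RGS4 expression induced by doxycycline in cells with stable M3 receptor; B-score is computed from the integrated fluorescence ratio over baseline after carbachol; higher B-score means a larger calcium signal and so more RGS4 inhibition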
Target sequence (P49798 whole entry, looked up): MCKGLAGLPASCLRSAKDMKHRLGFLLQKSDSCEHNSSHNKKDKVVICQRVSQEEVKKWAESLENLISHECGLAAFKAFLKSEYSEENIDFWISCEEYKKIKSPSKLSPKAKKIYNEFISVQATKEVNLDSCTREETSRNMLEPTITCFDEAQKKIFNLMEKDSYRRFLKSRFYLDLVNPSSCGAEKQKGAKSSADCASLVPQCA
RGS4 pot: potentiators or activators of RGS4; HEK293 M3R/inducible RGS4, carbachol calcium flux Fluo4; stronger effect = lower value; B-score at 10 µM; 0.92% of 310,000 active;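 active = B-score of the integrated calcium signal more than 4 SD below the library mean, with starting fluorescence not abnormally high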;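 also: negative B-score means reduced calcium response which marks RGS4 activation or potentiation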
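System – HEK293 FlpIn-TREx cells, stable M3R, doxycycline-inducible RGS4 · Reagent – ECmax carbachol challenge · Times – compound preincubation 20 min at room temperature before agonist · Technique – Fluo4 fluorescence kinetic imaging of calcium · Measure – B score of integrated Fluo4 ratio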
* hit, by the source's call.

What do the screens show for `CN(C)CCCN(C(=O)c1ccc(S(=O)(=O)N(C)C2CCCCC2)cc1)c1nc2ccc(F)cc2s1`?
MrgX1 agonist: inactive; MrgX1 antag: inactive; MrgX1 PAM: inactive; RGS4 inh: inactive; RGS4 pot: inactive

Results for Cc1nn2c3ccccc3n(CCN3CCCCC3)c2nc1=O ?
MrgX1 agonist: inactive; MrgX1 antag: -6*; MrgX1 PAM: inactive; RGS4 inh: inactive; RGS4 pot: inactive

How did Cc1ccc2c(c1)N(CCC(=O)NC1CCCCC1C)C(=O)CO2 (stereo unspecified) do in these assays?
MrgX1 agonist: inactive; MrgX1 antag: inactive; MrgX1 PAM: inactive; RGS4 inh: inactive; RGS4 pot: inactive

How did Cc1ccc(/C=C2/Sc3ccccc3N(CC(=O)NCC3CCCO3)C2=O)cc1 (stereo unspecified) do in these assays?
MrgX1 agonist: inactive; MrgX1 antag: inactive; MrgX1 PAM: inactive; RGS4 inh: inactive; RGS4 pot: -7.4*

Results for CC(=O)Nc1ccc(C2=NN(C)C(=NCc3ccccc3)SC2)cc1 ?
MrgX1 agonist: inactive; MrgX1 antag: inactive; MrgX1 PAM: 7.7*; RGS4 inh: inactive; RGS4 pot: inactive

Results for O/N=C/c1nc2cc(Cl)ccc2o1 ?
MrgX1 agonist: inactive; MrgX1 antag: inactive; MrgX1 PAM: 9.4*; RGS4 inh: inactive; RGS4 pot: inactive

Results for CCNc1cc(N2CCN(S(=O)(=O)c3ccc4c(c3)CCCC4)CC2)ccc1[N+](=O)[O-] ?
MrgX1 agonist: inactive; MrgX1 antag: -7.5*; MrgX1 PAM: inactive; RGS4 inh: inactive; RGS4 pot: inactive

How did COc1cc(/C=N/N=C(N)N)ccc1OCc1ccccc1Cl do in these assays?
MrgX1 agonist: inactive; MrgX1 antag: inactive; MrgX1 PAM: 6.5*; RGS4 inh: inactive; RGS4 pot: inactive

How did Cc1ccc(C)c(OCc2cc(C(=O)N3CCc4sccc4C3)no2)c1 do in these assays?
MrgX1 agonist: inactive; MrgX1 antag: inactive; MrgX1 PAM: inactive; RGS4 inh: inactive; RGS4 pot: inactive

How did CO/N=C/C(=N\Nc1cc(OC)cc(OC)c1)C(=O)c1ccccc1 do in these assays?
MrgX1 agonist: inactive; MrgX1 antag: -5.4*; MrgX1 PAM: inactive; RGS4 inh: inactive; RGS4 pot: inactive

How did O=C(CSc1ccc2nnc(-c3cccnc3)n2n1)Nc1ccccc1C(F)(F)F do in these assays?
MrgX1 agonist: inactive; MrgX1 antag: inactive; MrgX1 PAM: inactive; RGS4 inh: inactive; RGS4 pot: inactive

What do the screens show for `N#CCCS(=O)(=O)c1nnnn1-c1ccccc1`?
MrgX1 agonist: 42*; MrgX1 antag: inactive; MrgX1 PAM: inactive

What do the screens show for `COc1ccc(-c2nnc(-c3cc4c(ccc5ccccc54)oc3=O)o2)cc1`?
MrgX1 agonist: inactive; MrgX1 antag: inactive; MrgX1 PAM: inactive; RGS4 inh: inactive; RGS4 pot: -9*

Results for Cc1ccsc1/C=C1/C(=O)NN(c2ccccc2)C1=O ?
MrgX1 agonist: 33*; MrgX1 antag: inactive; MrgX1 PAM: inactive; RGS4 inh: inactive; RGS4 pot: inactive

What do the screens show for `C=C(C)Cn1c(SCC(=O)O)nnc1-c1ccccc1`?
MrgX1 agonist: inactive; MrgX1 antag: inactive; MrgX1 PAM: inactive; RGS4 inh: inactive; RGS4 pot: inactive

What do the screens show for `Cc1ccc(C(=O)NC2CCN(S(=O)(=O)c3ccccc3F)CC2)cc1`?
MrgX1 agonist: inactive; MrgX1 antag: inactive; MrgX1 PAM: inactive; RGS4 inh: inactive; RGS4 pot: inactive

What do the screens show for `Cc1ccc(CNC(=O)c2ccc(Cn3nc(C)c(Cl)c3C)o2)cc1`?
MrgX1 agonist: inactive; MrgX1 antag: inactive; MrgX1 PAM: inactive; RGS4 inh: inactive; RGS4 pot: inactive

How did C[N+]1(C)CCCC(OC(=O)C(O)(c2ccccc2)c2ccccc2)C1 (stereo unspecified) do in these assays?
MrgX1 agonist: inactive; MrgX1 antag: inactive; MrgX1 PAM: inactive; RGS4 inh: inactive; RGS4 pot: -11*

Results for COc1ccc(Oc2ccc(/C=C/C(=O)c3ccc(O)cc3)cc2[N+](=O)[O-])cc1 ?
MrgX1 agonist: inactive; MrgX1 antag: -5.4*; MrgX1 PAM: inactive; RGS4 inh: inactive; RGS4 pot: inactive

Results for O=C1/C(=C/c2ccc([N+](=O)[O-])cc2)CCc2ccccc21 ?
MrgX1 agonist: inactive; MrgX1 antag: inactive; MrgX1 PAM: inactive; RGS4 inh: inactive; RGS4 pot: inactive

Results for CCN(CC)S(=O)(=O)c1ccc(C(=O)Oc2cc(C)[nH]c(=O)c2[N+](=O)[O-])cc1 ?
MrgX1 agonist: inactive; MrgX1 antag: inactive; MrgX1 PAM: inactive; RGS4 inh: inactive; RGS4 pot: inactive

How did Cc1sc2ncnc(N3CCC(C(=O)NNC(=O)COc4ccccc4Cl)CC3)c2c1C do in these assays?
MrgX1 agonist: inactive; MrgX1 antag: -7*; MrgX1 PAM: inactive; RGS4 inh: inactive; RGS4 pot: -8*

Results for Cc1cc(NC(=O)CCC(=O)N(CC(=O)NC2CCCC2)c2ccc(Cl)c(Cl)c2)no1 ?
MrgX1 agonist: inactive; MrgX1 antag: inactive; MrgX1 PAM: inactive; RGS4 inh: inactive; RGS4 pot: inactive

How did COCCNc1nc(SC)nc2sc3c(c12)CCN(C)C3 do in these assays?
MrgX1 agonist: inactive; MrgX1 antag: inactive; MrgX1 PAM: inactive; RGS4 inh: inactive; RGS4 pot: inactive

What do the screens show for `COc1ccc(-c2sc(C(=O)c3ccc(Cl)cc3Cl)cc2CC(=O)O)cc1`?
MrgX1 agonist: inactive; MrgX1 antag: inactive; MrgX1 PAM: inactive; RGS4 inh: inactive; RGS4 pot: inactive

How did CCN(CC)CCCN1C(=O)c2oc3ccccc3c(=O)c2C1c1cccs1 (stereo unspecified) do in these assays?
MrgX1 agonist: inactive; MrgX1 antag: inactive; MrgX1 PAM: 11*; RGS4 inh: inactive; RGS4 pot: inactive

How did CC(/C=N/NC(=O)Cc1cccs1)=C\c1ccccc1 do in these assays?
MrgX1 agonist: inactive; MrgX1 antag: inactive; MrgX1 PAM: inactive; RGS4 inh: inactive; RGS4 pot: inactive

What do the screens show for `CCCCCCN(C(=O)CCCCCN1C(=O)NC(c2ccc(-c3ccccc3)cc2)C(C(=O)OCc2ccccc2)=C1C)C(C)C(=O)NCCCC` (stereo unspecified)?
MrgX1 agonist: inactive; MrgX1 antag: -4.6*; MrgX1 PAM: inactive; RGS4 inh: inactive; RGS4 pot: inactive

Results for CN1CCN(C(=O)CCN2C(=O)c3ccccc3S2(=O)=O)CC1 ?
MrgX1 agonist: inactive; MrgX1 antag: -7.4*; MrgX1 PAM: inactive; RGS4 inh: inactive; RGS4 pot: inactive
